Columns and labels:
[1] = target: T1, Sodium- and chloride-dependent GABA transporter 1 (Mus musculus, UniProt P31648); assay: Inhibition of NO711 binding to mouse GAT1 expressed in HEK293 cell membranes assessed as residual binding preincubated for 4 hrs followed by NO711 addition and measured after 40 mins by LC-ESI-MS/MS analysis
In short: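 Pseudostatic hydrazone libraries were generated with mouse GAT1 present. Each held eight aldehydes (1.0 µM each) plus hydrazine (200 µM), incubated 4 h. NO711 marker was added directly for a further 40 min. Bound marker was released and quantified by LC-ESI-MS/MS as % remaining specific binding, four replicates (means±SD).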

[2] = target: T1, Sodium- and chloride-dependent GABA transporter 1; assay: Inhibition of mouse GAT1 expressed in HEK293 cells assessed as reduction in [3H]GABA uptake preincubated for 25 mins followed by [3H]GABA addition and measured after 4 mins by liquid scintillation counting method; format: cell-based
[3] = target: T2, Sodium- and chloride-dependent GABA transporter 1 (Homo sapiens, UniProt P30531); assay: Inhibition of NO711 binding to human GAT1 expressed in COS cell membranes by LC-ESI-MS/MS analysis
[4] = target: T2, Sodium- and chloride-dependent GABA transporter 1; assay: Inhibition of NO711 binding to human GAT1 expressed in COS cell membranes preincubated for 25 mins by LC-ESI-MS/MS analysis
GABA transporter 4 = target: T3, GABA transporter 4 (Mus musculus, UniProt P31650); assay: Inhibition of mouse GAT4 expressed in HEK293 cells assessed as reduction in [3H]GABA uptake preincubated for 25 mins followed by [3H]GABA addition and measured after 4 mins by liquid scintillation counting method; format: cell-based
T3 sequence (P31650 whole entry): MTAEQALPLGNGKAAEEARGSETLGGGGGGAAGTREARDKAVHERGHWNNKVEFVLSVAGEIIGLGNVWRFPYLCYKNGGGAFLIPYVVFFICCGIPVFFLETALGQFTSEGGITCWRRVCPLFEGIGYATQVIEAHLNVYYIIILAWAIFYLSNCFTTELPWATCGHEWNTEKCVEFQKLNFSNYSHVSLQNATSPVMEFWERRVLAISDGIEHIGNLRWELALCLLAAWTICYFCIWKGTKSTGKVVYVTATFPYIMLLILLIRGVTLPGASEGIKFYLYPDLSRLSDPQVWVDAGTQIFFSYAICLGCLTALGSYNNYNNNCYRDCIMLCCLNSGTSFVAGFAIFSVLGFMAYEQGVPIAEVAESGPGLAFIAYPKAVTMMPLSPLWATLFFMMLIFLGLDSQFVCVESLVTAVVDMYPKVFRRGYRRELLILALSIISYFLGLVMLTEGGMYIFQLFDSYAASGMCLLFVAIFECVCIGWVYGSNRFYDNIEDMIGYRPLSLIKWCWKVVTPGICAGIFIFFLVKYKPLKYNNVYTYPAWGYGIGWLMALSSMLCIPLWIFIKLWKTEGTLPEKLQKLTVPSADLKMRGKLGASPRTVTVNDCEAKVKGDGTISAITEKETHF

T2 sequence (P30531 whole entry): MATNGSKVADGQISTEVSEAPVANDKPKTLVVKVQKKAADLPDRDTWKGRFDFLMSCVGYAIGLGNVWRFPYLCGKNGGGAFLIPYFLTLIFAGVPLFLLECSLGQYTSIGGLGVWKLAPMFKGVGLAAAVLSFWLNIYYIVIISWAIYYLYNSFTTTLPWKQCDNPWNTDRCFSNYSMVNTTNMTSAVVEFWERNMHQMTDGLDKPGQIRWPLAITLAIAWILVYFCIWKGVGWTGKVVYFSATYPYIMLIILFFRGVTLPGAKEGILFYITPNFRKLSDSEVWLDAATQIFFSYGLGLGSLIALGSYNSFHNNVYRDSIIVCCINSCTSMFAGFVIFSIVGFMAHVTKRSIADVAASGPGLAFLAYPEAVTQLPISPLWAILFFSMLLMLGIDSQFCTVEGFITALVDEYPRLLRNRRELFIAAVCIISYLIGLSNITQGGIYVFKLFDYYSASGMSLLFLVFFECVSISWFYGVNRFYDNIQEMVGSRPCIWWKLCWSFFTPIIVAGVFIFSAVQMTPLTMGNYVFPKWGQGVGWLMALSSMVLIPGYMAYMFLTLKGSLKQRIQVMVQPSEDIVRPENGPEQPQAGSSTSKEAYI

`O=C(O)[C@H]1CNC[C@@H](CN/N=C/c2cnc(-c3ccc4ccccc4c3)nc2)C1` (racemic) gave a Ki [1] of 0.933 µM.
With `O=C(O)[C@H]1CNC[C@@H](CN/N=C/c2ccc(-c3ccc(Cl)cc3Cl)o2)C1` (racemic) the Ki [1] was 0.646 µM.
`Cc1ccsc1C(=CCCN1CCC[C@@H](C(=O)O)C1)c1sccc1C` [TIAGABINE] gave a Ki [1] of 0.0275 µM.
With `O=C(O)[C@H]1CNC[C@@H](CN/N=C/c2ccc(-c3cc(C(F)(F)F)ccc3Cl)o2)C1` (racemic) the Ki [1] was 0.468 µM, the IC50 [2] was 81.3 µM and the IC50 [3] was 26.9 to 170 µM. It also gave an IC50 [4] of 30.9 to 135 µM.
`O=C(O)[C@H]1CNC[C@@H](CN/N=C/c2ccc(-c3ccc(Cl)cc3[N+](=O)[O-])o2)C1` (racemic) gave a Ki [1] of 1.48 µM.
In the case of `O=C(O)[C@H]1CNC[C@@H](CN/N=C/c2ccc(-c3cccc(C(F)(F)F)c3)o2)C1` (racemic), the Ki [1] is reported as 0.708 µM.
`O=C(O)[C@H]1CNC[C@@H](CN/N=C/c2ccc(-c3cccc4ccccc34)o2)C1` (racemic) gave a Ki [1] of 0.214 µM, an IC50 [2] of 22.9 µM and an IC50 (GABA transporter 4) of 75.9 µM. For the same molecule, the IC50 [3] was 26.9 to 170 µM and the IC50 [4] was 42.7 µM.
In the case of `O=C(O)[C@H]1CNC[C@@H](CN/N=C/c2ccc(-c3cccc(Cl)c3)o2)C1` (racemic), the Ki [1] is reported as 1.86 µM.
Molecule `O=C(O)[C@H]1CNC[C@@H](CN/N=C/c2ccc(-c3ccc(F)c(C(F)(F)F)c3)o2)C1` (racemic) has a Ki [1] of 1.26 µM.
`O=C(O)[C@H]1CNC[C@@H](CN/N=C/c2ccc(-c3ccc(C(F)(F)F)cc3Cl)o2)C1` (racemic) showed a Ki [1] of 0.447 µM, an IC50 [2] of 41.7 µM and an IC50 [3] of 26.9 to 170 µM. The IC50 [4] was 30.9 to 135 µM.
`O=C(O)[C@H]1CNC[C@@H](CN/N=C/c2ccc(-c3cc(C(F)(F)F)cc(C(F)(F)F)c3)o2)C1` (racemic) was tested, and the Ki [1] was 0.245 µM, the IC50 [3] was 26.9 to 170 µM and the IC50 [4] was 135 µM.
With `O=C(O)[C@H]1CNC[C@@H](CN/N=C/c2ccc(-c3ccccc3C(F)(F)F)o2)C1` (racemic) the Ki [1] was 2.29 µM.
Molecule `O=C(O)[C@H]1CNC[C@@H](CCN/N=C/c2ccc(-c3ccc(C(F)(F)F)cc3Cl)o2)C1` (racemic) has a Ki [1] of 0.617 µM, an IC50 [2] of 44.7 µM and an IC50 (GABA transporter 4) of 41.7 µM. For the same molecule, the IC50 [3] was 26.9 to 170 µM and the IC50 [4] was 30.9 to 135 µM.
`O=C(O)[C@H]1CNC[C@@H](CN/N=C/c2ccc(-c3ccccc3Br)o2)C1` (racemic) showed a Ki [1] of 1.45 µM.
`O=C(O)[C@H]1CNC[C@@H](CN/N=C/c2ccc(-c3ccccc3Cl)o2)C1` (racemic) was tested, and the Ki [1] was 1.23 µM.
`O=C(O)[C@H]1CNC[C@@H](CCN/N=C/c2ccc(-c3ccc(Cl)cc3Cl)o2)C1` (racemic) showed a Ki [1] of 0.479 µM, an IC50 [2] of 35.5 µM and an IC50 (GABA transporter 4) of 15.1 µM. For the same molecule, the IC50 [3] was 26.9 to 170 µM and the IC50 [4] was 30.9 to 135 µM.
`O=C(O)[C@H]1CNC[C@@H](CN/N=C/c2cccc(Oc3ccccc3)c2)C1` (racemic) gave a Ki [1] of 0.955 µM.

Source: ChEMBL document CHEMBL4371014, “Novel Allosteric Ligands of γ-Aminobutyric Acid Transporter 1 (GAT1) by MS Based Screening of Pseudostatic Hydrazone Libraries” (J Med Chem, 2018)
